In ChEMBL document CHEMBL3526015, “Metabolism of the c-Fos/activator protein-1 inhibitor T-5224 by multiple human UDP-glucuronosyltransferase isoforms” (Drug Metab Dispos, 2011) one finds Drug metabolism, Ki and Vmax/Km data, which are given here for one compound.

In series [1] the target is T1, Cytochrome P450 1A2 (Homo sapiens, UniProt P05177).
T1 sequence (P05177 whole entry): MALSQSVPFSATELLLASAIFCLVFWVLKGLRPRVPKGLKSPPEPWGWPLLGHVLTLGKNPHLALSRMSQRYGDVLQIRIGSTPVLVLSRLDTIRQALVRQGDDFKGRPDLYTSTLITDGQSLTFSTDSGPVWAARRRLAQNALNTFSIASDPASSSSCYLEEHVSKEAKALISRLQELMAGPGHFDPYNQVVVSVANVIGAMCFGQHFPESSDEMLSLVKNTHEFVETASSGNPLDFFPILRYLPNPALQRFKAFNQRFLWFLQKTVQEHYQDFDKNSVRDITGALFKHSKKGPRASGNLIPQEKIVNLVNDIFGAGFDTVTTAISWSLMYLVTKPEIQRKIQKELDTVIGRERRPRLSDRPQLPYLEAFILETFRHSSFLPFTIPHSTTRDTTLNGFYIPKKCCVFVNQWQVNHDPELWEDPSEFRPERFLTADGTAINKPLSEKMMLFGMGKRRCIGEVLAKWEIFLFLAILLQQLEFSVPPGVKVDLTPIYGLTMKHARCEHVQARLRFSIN
Nature of the series: Drug metabolism assessed as human CYP1A2-mediated metabolite formation at 2 uM after 30 mins by HPLC method. The series is classed as ADME. The following applies: recombinant enzyme, 0.5 h. In outline:
(§1)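 Each recombinant human P450 was used at 50 pmol/mL with an NADPH-generating system and 2 μM 14C-T-5224 (0.5% DMSO final). Buffer was 100 mM Tris-HCl pH 7.5, except 100 mM potassium phosphate pH 7.4 for CYP2A6 and CYP2C9*1. Incubation ran 30 min at 37°C and was stopped with acetonitrile/methanol. Radioactive metabolite peaks were detected by C18 HPLC.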

The target in series [2] is Liver microsome. As to the kind of experiment: Substrate inhibition of T-5224 hydroxyl O-glucuronide formation in human liver microsomes after 10 to 60 mins by HPLC method. Summed up:
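Pooled liver (0.5 mg protein/mL) or intestinal (0.25 mg protein/mL) microsomes in 50 mM Tris-HCl pH 7.5, 8 mM MgCl2, alamethicin, 2% DMSO. T-5224 at 1–50 μM, 5 min preincubation at 37°C, started with 2 mM UDPGA. Incubated 10 min, or 20 min for intestinal microsomes at 1–5 μM. Acetonitrile stop, glucuronides by HPLC at 290 nm. Triplicates fitted to a substrate-inhibition model.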
Background: Microsomes from liver hold many membrane-bound enzymes, among them those of drug oxidation.

Series [3] deals with T2, UDP-glucuronosyltransferase 1A1 (Homo sapiens, UniProt P22309).
T2 sequence (P22309 whole entry): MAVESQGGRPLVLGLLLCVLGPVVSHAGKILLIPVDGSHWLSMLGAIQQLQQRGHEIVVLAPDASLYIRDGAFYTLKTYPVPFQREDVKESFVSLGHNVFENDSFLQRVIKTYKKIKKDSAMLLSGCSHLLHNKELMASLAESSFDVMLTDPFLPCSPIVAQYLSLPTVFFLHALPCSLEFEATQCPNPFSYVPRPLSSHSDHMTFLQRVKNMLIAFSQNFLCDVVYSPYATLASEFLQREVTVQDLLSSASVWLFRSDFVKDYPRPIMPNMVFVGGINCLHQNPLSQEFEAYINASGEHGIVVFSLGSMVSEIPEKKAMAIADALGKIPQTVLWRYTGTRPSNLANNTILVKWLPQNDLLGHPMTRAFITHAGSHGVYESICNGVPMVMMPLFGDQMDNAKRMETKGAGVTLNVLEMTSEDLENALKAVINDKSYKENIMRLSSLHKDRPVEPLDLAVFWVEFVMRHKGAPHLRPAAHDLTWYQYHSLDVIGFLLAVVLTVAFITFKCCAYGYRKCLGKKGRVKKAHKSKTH
As to the kind of experiment: Drug metabolism assessed as human UGT1A1-mediated T-5224 acyl O-glucuronide formation at 5 to 50 uM after 60 mins in presence of UDP-glucuronic acid by HPLC method. Conditions: recombinant enzyme, 1 h. It counts as ADME.

Series [4] has as its target T3, UDP-glucuronosyltransferase 1A3 (Homo sapiens, UniProt P35503).
T3 sequence (P35503 whole entry): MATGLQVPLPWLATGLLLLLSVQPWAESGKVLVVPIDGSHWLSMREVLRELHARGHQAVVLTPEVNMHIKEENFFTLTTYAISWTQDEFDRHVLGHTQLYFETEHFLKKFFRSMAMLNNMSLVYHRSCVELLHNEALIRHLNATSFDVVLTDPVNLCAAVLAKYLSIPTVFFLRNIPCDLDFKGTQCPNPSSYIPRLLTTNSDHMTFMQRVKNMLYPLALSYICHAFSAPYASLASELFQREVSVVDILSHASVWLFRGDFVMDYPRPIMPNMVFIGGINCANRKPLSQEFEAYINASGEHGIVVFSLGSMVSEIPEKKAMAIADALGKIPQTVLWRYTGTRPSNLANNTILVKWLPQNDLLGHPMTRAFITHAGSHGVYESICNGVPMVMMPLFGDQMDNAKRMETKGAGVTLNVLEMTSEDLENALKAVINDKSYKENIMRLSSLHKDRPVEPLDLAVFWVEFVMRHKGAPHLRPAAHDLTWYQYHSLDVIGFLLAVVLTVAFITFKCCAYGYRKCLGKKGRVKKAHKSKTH
Nature of the series: Drug metabolism assessed as Vmax/Km ratio for human UGT1A3-mediated T-5224 hydroxyl O-glucuronide formation per mg protein after 10 to 60 mins in presence of UDP-glucuronic acid by HPLC method. The following applies: recombinant enzyme. It counts as ADME. In outline: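 Kinetics used recombinant UGT1A1, 1A3 or 1A8 (0.1 mg protein/mL) with T-5224 at 1–50 μM, 2 mM UDPGA and 60 min at 37°C, in triplicate. G2/G3 were measured by HPLC at 290 nm and fitted to a substrate-inhibition model (Vmax, Km, Ksi). UGT content was quantified by immunoblot, and kcat = Vmax/E0 was derived from it.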

A short description of series [5]: Drug metabolism in pooled human intestinal microsomes assessed as T-5224 hydroxyl O-glucuronide formation at 10 uM after 10 mins by HPLC method. It counts as ADME, Intestine, Microsome. In outline: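 T-5224 at 10 μM incubated for 10 min at 37°C with UDPGA (2 mM) in pooled liver (0.5 mg protein/mL) or intestinal (0.25 mg protein/mL) microsomes. Buffer was 50 mM Tris-HCl pH 7.5 with 8 mM MgCl2 and alamethicin, after 5 min preincubation. Stopped with acetonitrile; glucuronides quantified by HPLC at 290 nm.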

A short description of series [6]: Drug metabolism assessed as human CYP2C9*1-mediated metabolite formation at 2 uM after 30 mins by HPLC method. It counts as ADME. The following applies: 0.5 h. In outline: as §1
Series [7] concerns the target T3, UDP-glucuronosyltransferase 1A3. As to the kind of experiment: Drug metabolism assessed as human UGT1A3-mediated T-5224 acyl O-glucuronide formation at 5 to 50 uM after 60 mins in presence of UDP-glucuronic acid by HPLC method. It counts as ADME. Conditions: recombinant enzyme, 1 h.
A short description of series [8]: Drug metabolism in human intestinal microsomes assessed as Vmax/Km ratio for T-5224 hydroxyl O-glucuronide formation per mg protein after 10 to 60 mins by HPLC method. It counts as ADME, Intestine, Microsome. Summed up:
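Pooled liver microsomes (0.5 mg/mL) were incubated 10 min. Pooled intestinal microsomes (0.25 mg/mL) ran 10 min at T-5224 10–50 μM and 20 min at 1–5 μM. Buffer was 50 mM Tris-HCl pH 7.5 with 8 mM MgCl2, alamethicin and 2 mM UDPGA, at 37°C, in triplicate. Glucuronides G2/G3 were read by HPLC at 290 nm and fitted for Vmax/Km.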

On to `O=C(O)CCc1cc(C(=O)c2ccc(OC3CCCC3)cc2O)ccc1OCc1ccc2c(O)noc2c1`, for which the Drug metabolism entry in series [1] is reported as “metabolite_not_detected”; in series [3], “metabolite_detected”; in series [5] it was “metabolite_detected”; in series [6] it was “metabolite_not_detected”; in series [7] it was “metabolite_detected”. The Ki in series [2] is 27 µM. In addition, the values for the Vmax/Km in series [4] and in series [8] were 47.5 µL/min and 34.6 µL/min, respectively.
